Assay results taken from ChEMBL document CHEMBL1135583, “Activity of bisphosphonates against Trypanosoma brucei rhodesiense” (J Med Chem, 2002).

How the values were obtained:
[1] = Therapeutic index measured as the ratio of LD50 (KB cells) to IC50 (T.b. rhodesiense); assay type: cell-based; conditions: trypanosoma brucei rhodesiense, KB cells versus T. b. rhodesiense; read-out: TI
Summary of the method: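 KB cell growth inhibition measured by Alamar blue to give LD50, the dose lethal to 50% of cells; highest level tested 300 μg/mL. Index computed as LD50 (KB cells) / IC50 (T. b. rhodesiense).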

[2] = 50% lethal dose for inhibition of KB cells growth; assay type: cell-based; conditions: human, read-out: LD50 (the source's name)
Summary of the method: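 KB cell line growth measured over a dose-response series by the Alamar blue method. The LD50 is the concentration lethal to 50% of KB cells. The highest level tested was 300 μg/mL; ">" means no inhibition at that level.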

[3] = tested on: Trypanosoma brucei rhodesiense; test: Predicted pIC50 against Trypomastigotes Brucei rhodesiense.; assay type: functional, organism-based
Summary of the method: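 QSAR prediction from a bisphosphonate training set. Structures geometry-optimized by steepest-descent, conjugate-gradient and Newton–Raphson minimization with no internal constraints. Each molecule aligned by rms fit of its P–C–P backbone to the lowest-energy conformer of the template. Models validated by leave-one-out cross-validation.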

[4] = tested on: Trypanosoma brucei rhodesiense; test: In vitro growth inhibition of bloodstream-form Trypanosoma brucei rhodesiense Trypomastigotes; assay type: functional, organism-based
Summary of the method: (§1)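 Bloodstream-form T. b. rhodesiense trypomastigotes, strain STIB 900, grown in vitro with the bisphosphonate. IC50 taken as the drug concentration that cuts parasite proliferation by 50%.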

[5] = tested on: Trypanosoma brucei rhodesiense; test: Log IC50 brucei Trypomastigotes; assay type: functional, organism-based; summary of the method: as §1
[6] = tested on: Trypanosoma brucei rhodesiense; test: Percent inhibition of Trypanosoma brucei rhodesiense at 83.54 uM of risedronate along with GPP; assay type: functional
[7] = tested on: Trypanosoma brucei rhodesiense; test: Percent inhibition of Trypanosoma brucei rhodesiense at 9.27 uM of risedronate along with GPP; assay type: functional
[8] = tested on: Trypanosoma brucei rhodesiense; test: Percent inhibition of Trypanosoma brucei rhodesiense at 1.03 uM of risedronate along with GPP; assay type: functional
[9] = tested on: Trypanosoma brucei rhodesiense; test: Percent inhibition of Trypanosoma brucei rhodesiense at 27.85 uM of risedronate along with GPP; assay type: functional
[10] = tested on: Trypanosoma brucei rhodesiense; test: Percent inhibition of Trypanosoma brucei rhodesiense at 3.09 uM of risedronate along with GPP; assay type: functional
Summary of the method: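 Rescue assay with bloodstream-form trypomastigotes (strain STIB900) seeded at 1 × 10^5/mL in HMI-18 medium with 20% HIFCS. Bisphosphonate was given as three-fold serial dilutions from 83.5 μM, in triplicate. Geranyl pyrophosphate was added at a final 12.5 μg/mL. Plates were incubated for 72 h at 37 °C in 5% CO2-air, then Alamar Blue was added for 4 h and fluorescence read at 530/585 nm.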

[11] = tested on: Trypanosoma brucei rhodesiense; test: In vitro growth inhibition of Trypanosoma brucei rhodesiense (risedronate + GPP); assay type: functional, organism-based
[12] = tested on: Trypanosoma brucei rhodesiense; test: In vitro rescue of growth inhibition of Trypanosoma uM of risedronate along with farnesol (12.5 ug/mL); assay type: functional
[13] = tested on: Trypanosoma brucei rhodesiense; test: In vitro rescue of growth inhibition of Trypanosoma brucei rhodesiense [risedronate + farnesol(12.5 ug/mL)]; assay type: functional, organism-based
[14] = tested on: Trypanosoma brucei rhodesiense; test: Percent inhibition of Trypanosoma brucei rhodesiense at 83.54 uM of risedronate along with FPP; assay type: functional
[15] = tested on: Trypanosoma brucei rhodesiense; test: In vitro growth inhibition of Trypanosoma brucei rhodesiense (risedronate + FPP); assay type: functional, organism-based
[16] = tested on: Trypanosoma brucei rhodesiense; test: Percent inhibition of Trypanosoma brucei rhodesiense at 9.27 uM of risedronate along with FPP; assay type: functional
[17] = tested on: Trypanosoma brucei rhodesiense; test: Percent inhibition of Trypanosoma brucei rhodesiense at 27.85 uM of risedronate along with FPP; assay type: functional
[18] = tested on: Trypanosoma brucei rhodesiense; test: 50% inhibitory concentration against Trypanosoma brucei rhodesiense; assay type: functional, organism-based; summary of the method: as §1
[19] = tested on: Trypanosoma brucei rhodesiense; test: (§2) In vitro rescue of growth inhibition of Trypanosoma uM of compound; assay type: functional
[20] = tested on: Trypanosoma brucei rhodesiense; test: as §2; assay type: functional; remark: listed apart in the source
[21] = tested on: Trypanosoma brucei rhodesiense; test: as §2; assay type: functional; remark: listed apart in the source
[22] = tested on: Trypanosoma brucei rhodesiense; test: as §2; assay type: functional; remark: listed apart in the source
[23] = tested on: Trypanosoma brucei rhodesiense; test: as §2; assay type: functional; remark: listed apart in the source
[24] = tested on: Trypanosoma brucei rhodesiense; test: as §2; assay type: functional; remark: listed apart in the source

SMILES | selectivity ratio [1] | CC50 [2] | IC50 [3] | IC50 [4] | further results
O=P(O)(O)C(Nc1ccc(Br)cn1)P(=O)(O)O | 2 | 87 µM | 39.8 µM | 39.5 µM | –
O=P(O)(O)C(O)(CCc1cccnc1)P(=O)(O)O | > 473 | > 804 µM | 1.7 µM | 1.7 µM | –
CCCCCCCCCCC(O)(P(=O)(O)O)P(=O)(O)O | > 101 | > 806 µM | – | 8 µM | IC50 [5]: 7.94 µM
CCCCC(O)(P(=O)(O)O)P(=O)(O)O | > 10 | > 1040 µM | 100 µM | – | –
CCCCCC(O)(P(=O)(O)O)P(=O)(O)O | > 16 | > 993 µM | 63.1 µM | – | –
O=P(O)(O)C(O)(Cc1c[nH]cn1)P(=O)(O)O | 5 | 41 µM | 8.51 µM | – | –
CC(C)=CCC/C(C)=C/COP(=O)(O)OP(=O)(O)O.O=P(O)(O)C(O)(Cc1cccnc1)P(=O)(O)O | – | – | – | – | Inhibition [6]: 100%; Inhibition [7]: 83.7%; Inhibition [8]: 0%; Inhibition [9]: 100%; Inhibition [10]: 44.59%; IC50 [11]: 3.71 µM
CCCCCCCCCCCC(O)(P(=O)(O)O)P(=O)(O)O | 246 | 492 µM | – | 2 µM | IC50 [5]: 2 µM
Nc1ccc(CC(O)(P(=O)(O)O)P(=O)(O)O)cc1 | 5 | 218 µM | 39.8 µM | – | –
O=P(O)(O)C(O)(Cc1ccccn1)P(=O)(O)O | 63 | 13.9 µM | 0.219 µM | – | –
CCCC(O)(P(=O)(O)O)P(=O)(O)O | > 11 | > 967 µM | 91.2 µM | – | –
CCCCCCCCCC(O)(P(=O)(O)O)P(=O)(O)O | > 38 | > 775 µM | – | 20.5 µM | IC50 [5]: 20.4 µM
O=P(O)(O)C(Nc1ccc(Cl)cn1)P(=O)(O)O | > 19 | > 992 µM | 53.7 µM | 53.3 µM | –
Cc1cccnc1NC(P(=O)(O)O)P(=O)(O)O | 267 | 187 µM | 0.708 µM | 0.7 µM | –
CC(N)CC(O)(P(=O)(O)O)P(=O)(O)O (stereo unspecified) | 125 | 977 µM | 7.76 µM | 7.8 µM | –
O=P(O)(O)C(O)(CSc1ccncc1)P(=O)(O)O | > 38 | > 746 µM | 20 µM | – | –
Cc1ccnc(NC(P(=O)(O)O)P(=O)(O)O)c1 | 208 | 127 µM | 0.617 µM | 0.61 µM | –
O=P(O)(O)C(O)(Cc1ccccc1)P(=O)(O)O | > 44 | > 931 µM | 21.4 µM | – | –
CC(C)=CCC/C(C)=C/CC/C(C)=C/CO.O=P(O)(O)C(O)(Cc1cccnc1)P(=O)(O)O | – | – | – | – | Inhibition [12]: 0%; IC50 [13]: > 83.5 µM
CC(C)=CCC/C(C)=C/CC/C(C)=C/COP(=O)(O)OP(=O)(O)O.O=P(O)(O)C(O)(Cc1cccnc1)P(=O)(O)O | – | – | – | – | Inhibition [14]: 64.24%; IC50 [15]: 66.8 µM; Inhibition [16]: 0%; Inhibition [17]: 25.4%
O=P(O)(O)C(NC1CCCCC1)P(=O)(O)O [(CYCLOHEXYLAMINO)METHYLENEDIPHOSPHONIC ACID] | 13 | 271 µM | 20.9 µM | 20.9 µM | –
CCN(CC)C(P(=O)(O)O)P(=O)(O)O [(DIETHYLAMINO)METHYLENEDIPHOSPHONIC ACID] | 24 | 809 µM | 34.7 µM | 34.4 µM | –
CC(C)CCNC(P(=O)(O)O)P(=O)(O)O [(ISOPENTYLAMINO)METHYLENEDIPHOSPHONIC ACID] | > 11 | > 1150 µM | 102 µM | 102 µM | –
CCCCCCCCNC(P(=O)(O)O)P(=O)(O)O [(OCTYLAMINO)METHYLENEDIPHOSPHONIC ACID] | 39 | 66.8 µM | – | 1.7 µM | IC50 [5]: 1.7 µM
CCCCCNC(P(=O)(O)O)P(=O)(O)O [(PENTYLAMINO)METHYLENEDIPHOSPHONIC ACID] | > 23 | > 1150 µM | 50.1 µM | 50.6 µM | –
CCCCCN(C)CCC(O)(P(=O)(O)O)P(=O)(O)O [IBANDRONIC ACID] | 10 | 10.1 µM | 0.955 µM | 0.96 µM | –
NCCCCCC(O)(P(=O)(O)O)P(=O)(O)O [NERIDRONIC ACID] | 21 | 680 µM | – | – | IC50 [5]: 31.6 µM
CN(C)CCC(O)(P(=O)(O)O)P(=O)(O)O [OLPADRONIC ACID] | > 195 | > 1050 µM | 5.37 µM | – | –
NCCC(O)(P(=O)(O)O)P(=O)(O)O [PAMIDRONIC ACID] | < 2 | 156 µM | – | > 100 µM | IC50 [5]: > 100 µM
O=P(O)(O)C(O)(Cc1cccnc1)P(=O)(O)O [RISEDRONIC ACID] | 29 | 249 µM | 8.51 µM | – | IC50 [18]: 4.12 µM; Inhibition [19]: 23.49%; Inhibition [20]: 100%; Inhibition [21]: 86.49%; Inhibition [22]: 100%; Inhibition [23]: 0%; Inhibition [24]: 19.3%
